From PubChem BioAssay
Beta cell apopt: beta cell apoptosis inhibition | INS-1E cytokine-induced death, ATP luminescence, 48 h; percent of positive-control rescue, neutral wells zero | protection from apoptosis, % (no concentration beside the values) | 300,000 compounds, 0.8% hits;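 active means Every replicate reaches about 75%, or at least half do and their mean reaches it too, limit read from the data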;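 further: 0% = cytokine-treated negative control wells and 100% = positive control rescue; higher means more ATP so stronger rescue from cytokine killing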
CHOP inh: blocks CHOP induction under ER stress; CHO-K1 CHOP-promoter luciferase, tunicamycin-induced, 15-18 h; inhibition, % at 10 µM; 220,000 compounds, 3.8% hits; AID 2732;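 active means compounds that reduced the stress-induced luciferase reporter signal by more than about 70% of percent inhibition, limit read from the data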;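 further: 0% = tunicamycin plus vehicle and 100% = wells without tunicamycin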
PREPL inhibitor: inhibitors of human prolyl oligopeptidase-like enzyme PREPL; 320,000 compounds, 0.68% hits; inhibition, % at 5.96 µM; Q4J6C6; recombinant PREPL, fluorescence polarization activity-based probe; in the data active means inhibition above about 43%;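 further: 0% = enzyme with DMSO and 100% = wells lacking enzyme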
Target sequence (Q4J6C6 whole entry, looked up): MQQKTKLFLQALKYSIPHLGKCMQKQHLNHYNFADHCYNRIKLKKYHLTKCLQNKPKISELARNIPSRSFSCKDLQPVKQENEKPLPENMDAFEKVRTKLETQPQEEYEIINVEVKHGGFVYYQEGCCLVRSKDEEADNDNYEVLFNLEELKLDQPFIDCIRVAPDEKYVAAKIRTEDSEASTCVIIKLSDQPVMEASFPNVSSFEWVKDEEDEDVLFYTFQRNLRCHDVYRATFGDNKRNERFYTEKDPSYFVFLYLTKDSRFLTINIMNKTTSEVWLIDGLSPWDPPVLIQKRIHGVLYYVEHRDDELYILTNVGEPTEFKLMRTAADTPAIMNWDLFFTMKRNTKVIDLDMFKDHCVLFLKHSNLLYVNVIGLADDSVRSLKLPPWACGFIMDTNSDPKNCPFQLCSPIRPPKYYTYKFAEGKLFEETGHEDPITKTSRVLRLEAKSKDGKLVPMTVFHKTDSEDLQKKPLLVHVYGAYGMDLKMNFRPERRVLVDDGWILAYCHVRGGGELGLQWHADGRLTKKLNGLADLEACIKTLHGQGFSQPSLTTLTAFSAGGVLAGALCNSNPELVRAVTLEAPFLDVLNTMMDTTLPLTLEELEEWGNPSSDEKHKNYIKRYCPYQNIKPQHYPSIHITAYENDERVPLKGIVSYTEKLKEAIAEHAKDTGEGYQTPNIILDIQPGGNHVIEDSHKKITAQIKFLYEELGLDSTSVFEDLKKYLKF
NR3A LBD binder: modulators (binders) of human NR3A ligand-binding domain. Tm shift relative to glycine control, % at 25 µM. 340,000 compounds, 2.5% hits. NR3A LBD differential scanning fluorimetry, Tm shift; 0% = protein alone, 100% = glycine-bound protein;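 active means melting temperature shift of at least 10% of the positive control shift, at one fixed dose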
T cruzi repl: blocks replication of Trypanosoma cruzi; T. cruzi beta-gal in NIH3T3, luminescence, 90 h; inhibition, % (no concentration beside the values); 300,000 compounds, 1.4% hits; AID 1885;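 active means mean inhibition across valid replicates above about 55%, limit read from the data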;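 further: signal also drops with host cell toxicity which is not excluded here; 0% = plate median of DMSO wells and 100% = zero luminescence signal; higher percent means less beta-gal luminescence so fewer parasites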
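System: NIH/3T3 fibroblasts plus reporter T. cruzi. Medium: DMEM plus 2% FBS. Probe or stimulus: 5000 reporter trypomastigotes per well. Compound: single 50 nL compound addition per well in DMSO. Incubation: co-culture of at least 90 h after 3 h attachment. Detection: GalScreen β-gal luminescence, detergent lysis, 60 min. Evaluation: parasite load inhibition, %.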
CSC inhib: blocks cancer stem cells. cancer stem cell-like cells viability, luminescence. inhibition, % at 7.5 µM. 300,000 compounds, 1.1% hits. AID 2717; in the data active means inhibition above about 75%; tested in HMLE shEcad cells
* = called active by the depositor; ? = inconclusive; . = not tested or not shown. An excerpt weighted towards active compounds, which were near 6.7% of everything screened.

SMILES | Beta cell apopt | CHOP inh | PREPL inhibitor | NR3A LBD binder | T cruzi repl | CSC inhib
CCOC(=O)c1ccc2nc(NC(=O)c3ccco3)sc2c1 | 16.1 | -0.4 | -3.4 | 15.9* | -18.0 | -14.8
CCOC(=O)N1CCN(CCC(=O)Nc2ccc(OC)cc2OC)CC1 | 4.1 | 16.8 | 15.1 | -14.2 | 0.4 | 6.3
Cn1c(/C(C#N)=C(\O)COc2ccc3ccccc3c2)nc2ccccc21 | -2.5 | 93.4* | 12.5 | -1.6 | -0.8 | ?
COc1ccc(C(=O)NNC2CC(=O)N(Cc3ccc(Cl)cc3)C2=O)cc1OC (stereo unspecified) | . | -5.4 | -6.7 | 0.2 | -4.4 | -9.0
CCc1ccc(Nc2ncc3c(n2)CC(C)CC3=O)cc1 (stereo unspecified) | -3.1 | 73.2* | 1.1 | -6.1 | -4.5 | -2.6
O/N=C/c1ccc(OCc2ccccc2)c(Br)c1 | -7.8 | 27.5 | -14.1 | -6.3 | 10.9 | 4.6
Cc1ccc(CNC(=O)c2ccc3c(c2)S(=O)(=O)c2ccccc2C3=O)o1 | -1.7 | . | 7.7 | -14.9 | -8.5 | 1.7
CC(C)(C)OC(=O)N1CCC(NC(=O)c2nc[nH]c2C(=O)NC2CCN(C(=O)OC(C)(C)C)CC2)CC1 | -0.9 | . | 0.1 | 1.4 | . | -17.3
O=C(Nc1ccnn1C1CCN(CCCc2ccccc2)CC1)c1cccc(F)c1 | 0.9 | . | -24.1 | 0.3 | 19.5 | -2.7
CCOc1ccc(CCNC(=O)c2cc(-c3ccccc3)c(N3CCOCC3)s2)cc1 | 9.8 | . | -2.2 | 1.3 | 57.8* | -3.1
c1cc(SC2CCCCC2)cc(-c2nc3cnccn3c2NC2CCCCC2)c1 | -1.7 | . | 17.0 | -9.9 | . | 104.2*
CCN(CC)C(=O)c1cc([N+](=O)[O-])cc2c1-c1ccc([N+](=O)[O-])cc1C2=C(C#N)C#N | 88.5* | -51.0 | 0.3 | -1.7 | 2.8 | 40.2
CC(C)(C)C(=O)COC(=O)c1cccc(NC(=O)c2ccco2)c1 | 3.4 | 72.3* | -3.4 | 4.4 | -3.9 | -8.2
CC(C)CN(C(=O)c1cc(Cl)nc2ccccc12)C1CCS(=O)(=O)C1 (stereo unspecified) | . | . | . | 0.4 | . | .
O=C(NCc1c(O)ccc2ccccc12)c1ccccc1 | -4.2 | . | . | -4.0 | -13.9 | 3.5
O=C1/C(=C/c2ccncc2)SC(=S)N1Cc1ccccc1 | . | 0.4 | -14.6 | 21.2* | 5.3 | 58.1
COc1cc(C(=O)NCCCN(C)C)ccc1OCC(=O)Nc1cccc(C(F)(F)F)c1 | . | -8.4 | -34.2 | -0.2 | 57.3* | 3.9
Cc1ccc(S(=O)(=O)N2CCOC23CCN(C(=O)C(=O)NCCC(C)C)CC3)cc1 | -2.9 | . | 9.1 | 0.3 | -3.8 | -4.4
CC(=O)Nc1cccc2c1Cc1ccccc1-2 | . | . | -17.5 | 35.6* | -8.7 | 0.9
Cc1ccc(C(Sc2ccccc2)C(Cn2cncn2)C(=O)c2ccccc2)cc1 (stereo unspecified) | -7.8 | 93.4* | 0.8 | 1.3 | -0.7 | 8.2
O=C1CC(C(=O)N2CCc3ccccc32)CN1c1ccccc1 (stereo unspecified) | . | . | -0.1 | -0.4 | -6.7 | -20.8
C=CCNC(=S)N/N=C/c1ccc(C(C)(C)C)cc1 | . | 95.3* | . | -9.6 | 4.7 | .
COc1ccc(N(C(=O)CCl)C(C(=O)NC2CCCCC2)c2cccnc2)cc1 (stereo unspecified) | -13.7 | -1.1 | 6.6 | -4.3 | 2.5 | 58.6
O=C(N/N=C/c1ccc(OC(F)F)cc1OC(F)F)NC1CCCCC1 | 4.3 | 90.9* | -2.8 | -27.8 | 28.4 | -3.8
COc1cccc(N(C(=O)CCl)C(C(=O)NCCc2ccccc2)c2cccs2)c1 (stereo unspecified) | 2.0 | -2.9 | 16.2 | -6.3 | 30.4 | 67.5
N=c1c2c(n(Cc3ccc([N+](=O)[O-])cc3)c3c1CCC3)CCCC2 | 3.8 | 10.9 | 23.1 | 0.7 | 40.5 | -1.7
Cc1ccc(C)c(NC(=O)c2cc(-c3cc(C)c(C)cc3O)n[nH]2)c1 | 8.8 | . | 13.0 | 28.4* | -4.6 | 17.8
N#Cc1ccc(S(=O)(=O)N2CCN(CC(=O)NCC3(N4CCOCC4)CCCCC3)CC2)cc1 | -9.1 | . | 20.0 | 3.9 | . | -6.6
Cc1ccc(-c2nc(NCc3ccco3)c3ccccc3n2)cc1 | 6.6 | 20.1 | 11.4 | 8.1 | 40.4 | 96.4*
COCCCn1c(=O)c2sccc2n2c(CCCC(=O)NCc3ccc(OC)cc3)nnc12 | -4.4 | . | 6.1 | 0.4 | -12.4 | -3.9
